Experimental data: ChEMBL document CHEMBL1125418, “Antimycobacterial activity of a series of pyrazinoic acid esters” (1992)
Converted amounts (≈) assume the structure as drawn.

Assays:
[1] = tested on: Mycobacterium tuberculosis; test: In vitro activity against Mycobacterium. tuberculosis (strain type-BUR)at pH 5.8; type: functional
[2] = tested on: Mycobacterium tuberculosis; test: In vitro activity against Mycobacterium. tuberculosis (strain type-BUR)at pH 6.6; type: functional
In short: (§1)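 Twofold serial dilutions (200–3.12 µg/mL) in 7H10 agar with 10% OADC enrichment at pH 6.6, in compartmented plates. Plates were stored at 4 °C and used within 24–48 h. A no-drug compartment served as control for each isolate. Plates were incubated for 4 weeks at 37 °C. MIC was the lowest concentration giving 99% (2 log) growth inhibition.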

[3] = tested on: Mycobacterium tuberculosis; test: In vitro activity against Mycobacterium. tuberculosis (strain type-ATCC 35828)at pH 6.6; type: functional; in short: as §1
[4] = tested on: Mycobacterium kansasii; test: In vitro activity against Mycobacterium. kansasii (strain type-SWK)at pH 5.8; type: functional
In short: (§2)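 Pyrazinamide-resistant isolate SWK tested on Middlebrook 7H10 agar plus 10% OADC adjusted to pH 5.8. Compartmented plates hold 2-fold dilutions from 200 to 3.12 µg/mL, prepared 24–48 h before use and kept at 4 °C, with a drug-free compartment. Incubation was 37 °C for 4 weeks. MIC is the lowest level causing 99% (2 log) growth inhibition.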

[5] = tested on: Mycobacterium tuberculosis; test: In vitro activity against Mycobacterium. tuberculosis (strain type-ATCC 35828)at pH 5.8; type: functional
In short: (§3)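 Middlebrook 7H10 agar plus 10% OADC at pH 5.8 in compartmented plates, with serial twofold dilutions from 200 to 3.12 µg/mL. Plates were prepared 24–48 h before use and stored at 4 °C. A drug-free compartment was included per isolate. Incubation was 37 °C for 4 weeks. MIC was the lowest level producing 99% (2 log) inhibition of growth.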

[6] = tested on: Mycobacterium tuberculosis; test: In vitro activity against Mycobacterium strain ATCC 35828 (Mycobacterium tuberculosis); type: functional
In short: (§4)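 Agar dilution in compartmented plates of Middlebrook 7H10 agar with 10% OADC, adjusted to pH 5.8 or pH 6.6. Twofold compound dilutions spanned 200–3.12 µg/mL. Plates were made 24–48 h ahead and held at 4 °C. MIC (µg/mL) was the lowest concentration giving 99% (2 log) growth inhibition.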

[7] = tested on: Mycobacterium tuberculosis; test: In vitro activity against Mycobacterium strain BAK (Mycobacterium tuberculosis); type: functional
[8] = tested on: Mycobacterium tuberculosis; test: In vitro activity against Mycobacterium strain BUR (Mycobacterium tuberculosis); type: functional; in short: as §4
[9] = tested on: Mycobacterium tuberculosis; test: In vitro activity against Mycobacterium strain CES (Mycobacterium tuberculosis); type: functional; in short: as §4
[10] = tested on: Mycobacterium tuberculosis; test: In vitro activity against Mycobacterium strain DOL (Mycobacterium tuberculosis); type: functional; conditions: Mycobacterium tuberculosis; read-out: MIC
[11] = tested on: Mycobacterium tuberculosis; test: In vitro activity against Mycobacterium strain DOU (Mycobacterium tuberculosis); type: functional; in short: as §4
[12] = tested on: Mycobacterium kansasii; test: In vitro activity against Mycobacterium. kansasii (strain type-SWK).at pH 5.8; type: functional; in short: as §2
[13] = tested on: Mycobacterium kansasii; test: In vitro activity against Mycobacterium. kansasii (strain type-SWK).at pH 6.6; type: functional
In short: (§5)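 MIC for pyrazinamide-resistant isolate SWK by agar dilution in Middlebrook 7H10 with 10% OADC at pH 6.6. Serial 2-fold dilutions run 200–3.12 µg/mL in compartmented plates prepared 24–48 h in advance and stored at 4 °C. A drug-free control is included. Plates were held at 37 °C for 4 weeks. The endpoint is 99% (2 log) inhibition of growth.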

[14] = tested on: Mycobacterium tuberculosis; test: (§6) In vitro activity against Mycobacterium strain GLA (Mycobacterium tuberculosis); type: functional
[15] = tested on: Mycobacterium kansasii; test: In vitro activity against Mycobacterium strain SWK (Mycobacterium kansasii); type: functional
In short: (§7)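 Agar dilution MIC against pyrazinamide-resistant clinical isolates on Middlebrook 7H10 agar with 10% OADC at pH 5.8 or pH 6.6. Serial 2-fold dilutions span 200–3.12 µg/mL in compartmented plates made 24–48 h ahead and stored at 4 °C. Each isolate has a drug-free control. Plates were incubated at 37 °C for 4 weeks. MIC is the lowest concentration giving 99% (2 log) growth inhibition.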

[16] = tested on: Mycobacterium tuberculosis; test: In vitro activity against Mycobacterium. tuberculosis (strain type-H37Rv) at pH 5.8; type: functional
[17] = tested on: Mycobacterium tuberculosis; test: In vitro activity against Mycobacterium. tuberculosis (strain type-H37Rv) at pH 6.6; type: functional
[18] = tested on: Mycobacterium tuberculosis; test: In vitro activity against Mycobacterium strain ING (Mycobacterium tuberculosis); type: functional; in short: as §4
[19] = tested on: Mycobacterium tuberculosis; test: In vitro activity against Mycobacterium strain LEL (Mycobacterium tuberculosis); type: functional
[20] = tested on: Mycobacterium tuberculosis; test: In vitro activity against Mycobacterium strain MCQ (Mycobacterium tuberculosis); type: functional; in short: as §4
[21] = tested on: Mycobacterium tuberculosis; test: In vitro activity against Mycobacterium strain SMA (Mycobacterium tuberculosis); type: functional
[22] = tested on: Mycobacterium tuberculosis; test: In vitro activity against Mycobacterium strain DUB (Mycobacterium tuberculosis); type: functional
[23] = tested on: Mycobacterium kansasii; test: In vitro activity against Mycobacterium strain SCH (Mycobacterium kansasii); type: functional; in short: as §7
[24] = tested on: Mycobacterium tuberculosis; test: In vitro activity against Mycobacterium tuberculosis (strain type-BUR) at pH 5.8; type: functional; in short: as §3
[25] = tested on: Mycobacterium tuberculosis; test: In vitro inhibitory activity against Mycobacterium tuberculosis (strain type-ATCC 35828) pH 6.6; type: functional; in short: as §1
[26] = tested on: Mycobacterium tuberculosis; test: In vitro inhibitory activity against Mycobacterium tuberculosis (strain type-ATCC 35828)at pH 5.8; type: functional; in short: as §3
[27] = tested on: Mycobacterium kansasii; test: In vitro inhibitory activity against Mycobacterium kansasii (strain type-SWK) pH 6.6; type: functional; in short: as §5
[28] = tested on: Mycobacterium kansasii; test: In vitro inhibitory activity against Mycobacterium kansasii (strain type-SWK)at pH 5.8; type: functional; in short: as §2
[29] = tested on: Mycobacterium tuberculosis; test: In vitro inhibitory activity against Mycobacterium tuberculosis (strain type-H37Rv) at pH 6.6; type: functional; conditions: Mycobacterium tuberculosis; read-out: MIC
[30] = tested on: Mycobacterium tuberculosis; test: In vitro inhibitory activity against Mycobacterium tuberculosis (strain type-H37Rv) at pH 5.8; type: functional; in short: as §3
[31] = tested on: Mycobacterium tuberculosis; test: In vitro activity against Mycobacterium strain WOO (Mycobacterium tuberculosis); type: functional; in short: as §4
[32] = tested on: Mycobacterium kansasii; test: In vitro activity against Mycobacterium. kansasii (strain type-SWK)at pH 6.6; type: functional; in short: as §5
[33] = tested on: Mycobacterium tuberculosis; test: as §6
[34] = Mycobacterium tuberculosis, read-out: MIC

SMILES	MIC [1, 34]	MIC [3]	MIC [4]	MIC [5]	MIC [6]	MIC [7, 34]	MIC [8]	MIC [9]	MIC [10]	MIC [11]	MIC [12]	MIC [13]	MIC [15]	MIC [16, 34]	MIC [18]	MIC [20]	MIC [21, 34]	MIC [22, 34]	MIC [23]	MIC [31]	also measured
CC(C)(C)c1ccc(OC(=O)c2cnccn2)cc1	25 µg/mL (≈ 97.5 µM)	25 µg/mL (≈ 97.5 µM)	25 µg/mL (≈ 97.5 µM)	25 µg/mL (≈ 97.5 µM)																	MIC [2]: 50 µg/mL (≈ 195 µM)
CCCOC(=O)c1cnccn1	< 3.12 µg/mL	25 µg/mL (≈ 150 µM)		6.25 µg/mL (≈ 37.6 µM)	6.25 µg/mL (≈ 37.6 µM)	< 3.12 µg/mL	< 3.12 µg/mL	< 3.12 µg/mL	< 3.12 µg/mL	< 3.12 µg/mL	< 3.12 µg/mL	12.5 µg/mL (≈ 75.2 µM)	6.25 µg/mL (≈ 37.6 µM)	< 3.12 µg/mL	< 3.12 µg/mL	< 3.12 µg/mL	< 3.12 µg/mL	< 3.12 µg/mL	12.5 µg/mL (≈ 75.2 µM)		MIC [14]: 6.25 µg/mL (≈ 37.6 µM); MIC [17]: 25 µg/mL (≈ 150 µM); MIC [19, 34]: 6.25 µg/mL (≈ 37.6 µM)
CN(C)CCOC(=O)c1cnccn1					50 µg/mL (≈ 256 µM)	25 µg/mL (≈ 128 µM)	25 µg/mL (≈ 128 µM)	25 µg/mL (≈ 128 µM)	12.5 µg/mL (≈ 64 µM)	25 µg/mL (≈ 128 µM)			100 µg/mL (≈ 512 µM)		25 µg/mL (≈ 128 µM)	25 µg/mL (≈ 128 µM)	25 µg/mL (≈ 128 µM)	25 µg/mL (≈ 128 µM)	50 µg/mL (≈ 256 µM)	25 µg/mL (≈ 128 µM)	MIC [24]: 25 µg/mL (≈ 128 µM); MIC [25]: > 200 µg/mL; MIC [26]: 25 µg/mL (≈ 128 µM); MIC [14, 34]: 25 µg/mL (≈ 128 µM); MIC [27]: > 200 µg/mL; MIC [28]: 200 µg/mL (≈ 1020 µM); MIC [29]: 100 µg/mL (≈ 512 µM); MIC [30]: 12.5 µg/mL (≈ 64 µM); MIC [19, 34]: 25 µg/mL (≈ 128 µM)
C=CCOC(=O)c1cnccn1		200 µg/mL (≈ 1220 µM)	< 3.12 µg/mL	6.25 µg/mL (≈ 38.1 µM)	6.25 µg/mL (≈ 38.1 µM)	3.12 µg/mL (≈ 19 µM)	6.25 µg/mL (≈ 38.1 µM)	< 3.12 µg/mL	< 3.12 µg/mL	3.12 µg/mL (≈ 19 µM)			6.25 µg/mL (≈ 38.1 µM)	< 3.12 µg/mL	3.12 µg/mL (≈ 19 µM)	< 3.12 µg/mL			6.25 µg/mL (≈ 38.1 µM)	6.25 µg/mL (≈ 38.1 µM)	MIC [1]: 6.25 µg/mL (≈ 38.1 µM); MIC [32]: 12.5 µg/mL (≈ 76.1 µM); MIC [17, 34]: 200 µg/mL (≈ 1220 µM); MIC [19]: 3.12 µg/mL (≈ 19 µM); MIC [21]: 3.12 µg/mL (≈ 19 µM); MIC [33]: 6.25 µg/mL (≈ 38.1 µM); MIC [22]: 6.25 µg/mL (≈ 38.1 µM)
O=C(Oc1c(F)c(F)c(F)c(F)c1F)c1cnccn1		100 µg/mL (≈ 345 µM)		12.5 µg/mL (≈ 43.1 µM)							25 µg/mL (≈ 86.2 µM)	> 200 µg/mL		12.5 µg/mL (≈ 43.1 µM)							MIC [17, 34]: 100 µg/mL (≈ 345 µM)
O=C(Oc1ccc([N+](=O)[O-])cc1)c1cnccn1	12.5 µg/mL (≈ 51 µM)	200 µg/mL (≈ 816 µM)		25 µg/mL (≈ 102 µM)							25 µg/mL (≈ 102 µM)	200 µg/mL (≈ 816 µM)		12.5 µg/mL (≈ 51 µM)							MIC [17, 34]: 50 µg/mL (≈ 204 µM)
Cc1ccc(OC(=O)c2cnccn2)cc1		200 µg/mL (≈ 934 µM)	12.5 µg/mL (≈ 58.4 µM)	12.5 µg/mL (≈ 58.4 µM)	12.5 µg/mL (≈ 58.4 µM)		12.5 µg/mL (≈ 58.4 µM)	12.5 µg/mL (≈ 58.4 µM)	6.25 µg/mL (≈ 29.2 µM)	12.5 µg/mL (≈ 58.4 µM)			12.5 µg/mL (≈ 58.4 µM)		25 µg/mL (≈ 117 µM)	6.25 µg/mL (≈ 29.2 µM)	25 µg/mL (≈ 117 µM)	25 µg/mL (≈ 117 µM)	12.5 µg/mL (≈ 58.4 µM)	25 µg/mL (≈ 117 µM)	MIC [7]: 12.5 µg/mL (≈ 58.4 µM); MIC [1]: 12.5 µg/mL (≈ 58.4 µM); MIC [2]: 100 µg/mL (≈ 467 µM); MIC [32]: 200 µg/mL (≈ 934 µM); MIC [14]: 6.25 µg/mL (≈ 29.2 µM); MIC [16]: 12.5 µg/mL (≈ 58.4 µM); MIC [17]: 25 µg/mL (≈ 117 µM); MIC [19]: 12.5 µg/mL (≈ 58.4 µM)
